M1 ag parental = counter-screen for M1 agonists: effect in parental CHO-K1 cells. activation, % at 3 µM. Fluo-8 calcium fluorescence; scaled to maximal ATP response, vehicle zero. 360,000 compounds, 0.48% hits. AID 602248; in the data active = activation above about 15%;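 note: untransfected CHO-K1 host cells lacking M1 receptor as counterscreen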
CHO parental Ca = counter-screen for OX1R antagonists: effect in parental CHO cells; 330,000 compounds, 0.63% hits; AID 463079; parental CHO-K1, ATP-induced calcium, Fluo-8 fluorescence; inhibition, % at 5.6 µM;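 active = inhibition above that plate's mean sample inhibition plus 3 SD, cut at about 26% in these data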
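Assay system – parental CHO cells · Reagent – ATP stimulus · Detection – intracellular calcium via Fluo-8 no-wash fluorescent dye · Evaluation – percent inhibition of ATP-evoked calcium rise, normalized to controls · Controls – ATP wells versus no-ATP DMSO wells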
OX1R antag-1 = OX1R (human) antagonism; O43613; OX1R-expressing cells, FRET antagonist read-out; inhibition, % at 6.6 µM; 330,000 compounds, 1.8% hits; in the data active = inhibition mostly above about 38%, no sharp cut-off; inactive = mostly below about 40%
Target sequence (O43613 whole entry, looked up): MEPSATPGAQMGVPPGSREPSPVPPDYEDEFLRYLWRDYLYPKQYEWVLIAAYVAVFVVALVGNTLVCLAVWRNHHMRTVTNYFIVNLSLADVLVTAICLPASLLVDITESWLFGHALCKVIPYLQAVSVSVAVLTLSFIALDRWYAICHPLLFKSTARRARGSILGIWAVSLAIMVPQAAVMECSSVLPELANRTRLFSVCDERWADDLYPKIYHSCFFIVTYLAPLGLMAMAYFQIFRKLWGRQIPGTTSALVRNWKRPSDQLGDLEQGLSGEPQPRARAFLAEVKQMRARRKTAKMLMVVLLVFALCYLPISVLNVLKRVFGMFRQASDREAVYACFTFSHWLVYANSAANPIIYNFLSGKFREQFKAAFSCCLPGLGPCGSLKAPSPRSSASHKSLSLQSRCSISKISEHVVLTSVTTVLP
OX1R antag-2 = blocks the human orexin 1 receptor; O43613; CHO/OX1R cells, Fluo-8 calcium fluorescence, orexin A; inhibition, % at 5 µM; 330,000 compounds, 0.43% hits; AID 434989;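 active = inhibition above its plate's threshold, mean inhibition of all tested compounds on the plate plus 3 SD, cut at about 37% in these data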
CHO-K1 Ca antag = nonselective inhibitor or artifact in parental CHO-K1 cells; AID 602250; 360,000 compounds, 0.6% hits; inhibition, % at 3 µM; ATP-induced calcium, Fluo-8 fluorescence;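 active = inhibition above a per-plate cutoff, the plate's mean sample inhibition plus 3 SD, cut at about 24% in these data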
M1 PAM parental = nonselective activator or artifact in parental CHO-K1 calcium assay; ATP EC20, Fluo-8 calcium fluorescence; 0% at ATP EC20, 100% at ATP max; activation, % at 3 µM; 360,000 compounds, 0.02% hits; AID 602247;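 active = activation above the run cutoff, the mean activation of all test compounds plus 3 SD, cut at about 40% in these data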;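 note: peak over basal fluorescence ratio in a 140 s read after ATP addition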
Large screens that a line does not name were inactive. Rows were chosen to be rich in hits. Some 2.9% of all compounds tested hit in one or more screens of this group.

Cc1ccc(C(=O)NC(C)c2nc3ccccc3n2CC(=O)Nc2c(C)cc(C)cc2C)cc1 (stereo unspecified)	none (no result: M1 ag parental, CHO-K1 Ca antag, M1 PAM parental)
COC(=O)CSc1nc2c(cnn2-c2ccc(F)cc2)c(=O)[nH]1	none
O=C(CSc1nc(-c2ccco2)cc(C(F)(F)F)n1)NC1CCCC1	CHO-K1 Ca antag 24
O=C(CSc1nc(-c2ccco2)cc(C(F)(F)F)n1)Nc1ccc2c(c1)CCC2	none
Cc1cc(N2C(=O)C3C4C=CC(C4)C3C2=O)ccc1NC(=O)c1cccs1 (stereo unspecified)	CHO-K1 Ca antag 47.4
CCCOC(=O)c1ccc(OCC(O)CN2C(=O)NC(C)(C)C2=O)cc1 (stereo unspecified)	CHO parental Ca 99
O=C(NC(Cc1c[nH]c2ccccc12)C(=O)N1CCOCC1)c1cccs1 (stereo unspecified)	none
O=C(Nc1ccc(S(=O)(=O)N2CCOCC2)cc1)C1CC(=O)N(c2ccc(F)cc2)C1 (stereo unspecified)	none
O=C(Nc1ccccc1-c1nnc(SCc2ccc(Cl)cc2)o1)c1ccccc1	none
O=C(Cn1nnc(-c2ccc(F)cc2)n1)NC(=O)NC1CCCCC1	none (no result: CHO parental Ca, OX1R antag-1, OX1R antag-2)
O=C(O)c1ccccc1C(=O)c1ccc(N2CCCC2)c([N+](=O)[O-])c1	none
COc1ccc(NC(=O)CN2CCC(C(=O)c3ccc(F)cc3)CC2)c(OC)c1	M1 ag parental 37
O=C(c1ccccc1NS(=O)(=O)c1ccccc1[N+](=O)[O-])N1CCCC1	none
CC(=O)c1cnc(Nc2cccc(Cl)c2Cl)s1	M1 ag parental 17.2
COc1ccc(-c2oc3c(c2C(=O)OCCCO)C(OCCCCCO)CCC3)cc1 (stereo unspecified)	none (no result: CHO parental Ca, OX1R antag-1, OX1R antag-2)
COc1c(/C=C2\SC(=Nc3ccccc3Cl)NC2=O)cccc1[N+](=O)[O-]	OX1R antag-1 68
COc1ncnc2c1NC1=C(S2)C(=NCCC(=O)O)CC(C)(C)C1	OX1R antag-1 71.5
CN(C(=O)CCc1nnc(-c2ccc(-c3ccccc3)cc2)o1)C1CCOCC1	M1 ag parental 17.3
COc1ccc(Nc2sc(C(=O)c3ccc(Cl)cc3)c(N)c2C(=O)Nc2ccccc2OC)cc1	M1 ag parental 19.6, CHO parental Ca 70.6, OX1R antag-2 100.9, CHO-K1 Ca antag 31.5
CCN(CC)CCn1c2c(c(SCC(=O)Nc3cc(C)on3)nc1=O)CCCC2	none
Cc1cccc(OCC(=O)OCC(=O)Nc2sccc2C(N)=O)c1	M1 ag parental 20.4, CHO parental Ca 33.1, OX1R antag-2 43.6
CN(C)S(=O)(=O)c1ccc(Cl)c(NC(=O)CN2CCCCCC2)c1	none
Cc1cc(C)nc(SCc2nc(N)nc(-c3ccccc3O)n2)n1	OX1R antag-1 55.1
COc1cc(/C(C)=N/NC(=O)CN2CCN(S(=O)(=O)c3ccc(C)cc3)CC2)ccc1O	none
Cc1ccc2nc(SCC(=O)Nc3cccc([N+](=O)[O-])c3)[nH]c2c1	M1 ag parental 16.0, OX1R antag-2 52.5
O=C(OCc1nnc(-c2ccc(Br)cc2)o1)c1ccco1	none
c1csc(-c2nc(NCCCN3CCOCC3)c3ccccc3n2)c1	none
COc1ccc(NC(=O)CN(c2ccccc2)S(=O)(=O)N(C)C)cc1Cl	none
CCSC1=C(C#N)C(c2ccccc2Cl)CC(=O)N1 (stereo unspecified)	none
CC(C)NC(=O)C1(C)CCN1Cc1cccc(Cl)c1 (stereo unspecified)	none (no result: CHO parental Ca, OX1R antag-1, OX1R antag-2)
O=[N+]([O-])c1ccc(N2CCN(c3ccc([N+](=O)[O-])cc3CO)CC2)c(CO)c1	M1 ag parental 18
COc1ccc(-c2cn3cc(C(=O)NN)ccc3n2)cc1	CHO parental Ca 54, OX1R antag-2 57
CCCCN(C)C1=CC2=CC(=C(C#N)C#N)CCC2CC1 (stereo unspecified)	M1 ag parental 578, CHO parental Ca 101, OX1R antag-2 106, CHO-K1 Ca antag 92
CCCc1cc(C(=O)Nc2cccc(C(C)=O)c2)no1	none
Nc1nc(Nc2ccccc2F)nc(N2CCOCC2)c1[N+](=O)[O-]	M1 ag parental 18
CCOc1ccc(Nc2oc(-c3cccs3)nc2C#N)cc1	OX1R antag-1 57
O=NN(CCc1ccncc1)c1ccc(OCc2ccccc2)cc1	CHO parental Ca 62.0, OX1R antag-2 38.3
Cc1nnc(NC(=O)C2CCN(S(=O)(=O)c3cc([N+](=O)[O-])ccc3Cl)CC2)o1	OX1R antag-1 27.9
CC(=O)c1ccc(-c2ccc(C(=O)N3CCCc4ccccc43)o2)cc1	none
O=c1c(-c2nnc(SCc3ccc(Cl)cc3)o2)cccn1Cc1ccccc1	OX1R antag-1 39.8
CCCNC(=O)c1ccc2c(c1)S(=O)(=O)c1ccccc1C2=O	OX1R antag-1 74
CN1C(=O)[C@@H]2C[C@@]3([C@@]45C[C@H]6C(=O)N(C)[C@@H](Cc7ccccc7)C(=O)N6[C@@H]4Nc4ccccc45)c4ccccc4N[C@H]3N2C(=O)[C@@H]1Cc1ccccc1	none
CCC(C(=O)OCC(=O)c1c(N)n(CC(C)C)c(=O)n(C)c1=O)c1ccccc1 (stereo unspecified)	none
CCn1c2ccccc2c2cc(NC(=O)CSc3nnc(-c4ccc(OC)cc4)n3N)ccc21	OX1R antag-1 49.6
CCOc1ccc(NC(=O)c2ccc(F)c(S(=O)(=O)N3CCCC3)c2)cc1	CHO-K1 Ca antag 24 (no result: CHO parental Ca, OX1R antag-1, OX1R antag-2)
O=C(O)CCC(=O)N1CCc2cc(S(=O)(=O)NCCc3ccc(Cl)cc3)ccc21	none
COc1ccc(OC)c(/C=N/NC(=O)c2cc3c(OC)c(OC)ccc3[nH]2)c1	none
Cc1ccc(C(=O)N(CC(=O)NC2CCCCC2)c2ccccc2C)s1	none
N#Cc1cccc(S(=O)(=O)N2CCN(c3ccnc4cc(Cl)ccc34)CC2)c1	none
Cn1c(O)c(N=NC(=O)CNC(=O)c2ccccc2)c2ccccc21	OX1R antag-1 48
Nc1c(O)cccc1C(=O)O	OX1R antag-1 61.1
COc1ccccc1N1C(=O)CC(Nc2ccc(N3CCOCC3)cc2)C1=O (stereo unspecified)	OX1R antag-1 71
Cc1ccc(C(=O)CSc2cnc3ccccc3n2)cc1C	OX1R antag-1 66
CCCCCC(=O)N1C[C@@H](n2cc(C3CC3)nn2)[C@H](O)C[C@@H]1c1ccccc1	none (no result: CHO parental Ca, OX1R antag-1, OX1R antag-2)
O=C(N/N=C1\CCCCc2ccccc21)c1ccccn1	CHO-K1 Ca antag 29
O=C(Nc1cccc(C(=O)Nc2cccc(Br)c2)c1)c1ccccc1	CHO-K1 Ca antag 25
CCN(c1cccc(C)c1)S(=O)(=O)c1ccc2c3c(cccc13)C(=O)N2	CHO-K1 Ca antag 27.8
